Most compounds without a hit are left out; they make up all but 5.7% or so of the library.
Beta apoptosis: blocks beta cell apoptosis | 300,000 compounds, 0.8% hits | AID 435005 | INS-1E cytokine-induced death, ATP luminescence, 48 h; percent of positive-control rescue, neutral wells zero | protection from apoptosis, % (concentration not given with the values);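 active = Every replicate reaches about 75%, or at least half do and their mean reaches it too, limit read from the data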;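 note: higher means more ATP so stronger rescue from cytokine killing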
T cruzi inh: blocks replication of Trypanosoma cruzi. 300,000 compounds, 1.4% hits. AID 1885. inhibition, % (concentration not given with the values). T. cruzi beta-gal in NIH3T3, luminescence, 90 h;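 active = mean inhibition across valid replicates above about 55%, limit read from the data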;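 note: signal also drops with host cell toxicity which is not excluded here; higher percent means less beta-gal luminescence so fewer parasites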
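Material: NIH/3T3 host cells with β-galactosidase reporter T. cruzi; Input: 5,000 host fibroblasts per well; Medium: DMEM, 2% fetal bovine serum; Compound: 50 nL DMSO compound solution per well; Schedule: 3 h host attachment, then at least 90 h co-culture; Detection: luminescent β-galactosidase signal after 60 min lysis.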
Mdm2-MdmX inh: inhibitors of human Mdm2/MdmX interaction; inhibition, % at 8 µM; O15151+Q00987; SaOS-2 split-luciferase Mdm2/MdmX complementation, luminescence; 330,000 compounds, 3% hits;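 active = inhibition of at least 50% at 8 µM in the primary screen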
Target sequence (O15151 whole entry, looked up): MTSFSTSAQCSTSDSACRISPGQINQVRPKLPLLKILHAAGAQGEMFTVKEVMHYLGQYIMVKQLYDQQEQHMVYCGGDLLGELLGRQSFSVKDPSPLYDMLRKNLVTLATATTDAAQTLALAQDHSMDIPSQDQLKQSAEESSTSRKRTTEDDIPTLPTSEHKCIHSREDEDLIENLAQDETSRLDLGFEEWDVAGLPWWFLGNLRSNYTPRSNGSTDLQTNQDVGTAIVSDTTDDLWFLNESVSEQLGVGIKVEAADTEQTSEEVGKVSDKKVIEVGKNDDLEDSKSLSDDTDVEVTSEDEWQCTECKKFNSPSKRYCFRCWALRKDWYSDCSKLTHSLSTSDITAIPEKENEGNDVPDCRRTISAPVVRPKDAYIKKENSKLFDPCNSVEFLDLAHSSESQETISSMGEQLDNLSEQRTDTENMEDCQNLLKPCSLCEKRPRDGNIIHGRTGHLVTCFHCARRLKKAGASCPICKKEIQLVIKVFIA
Target sequence (Q00987 whole entry, looked up): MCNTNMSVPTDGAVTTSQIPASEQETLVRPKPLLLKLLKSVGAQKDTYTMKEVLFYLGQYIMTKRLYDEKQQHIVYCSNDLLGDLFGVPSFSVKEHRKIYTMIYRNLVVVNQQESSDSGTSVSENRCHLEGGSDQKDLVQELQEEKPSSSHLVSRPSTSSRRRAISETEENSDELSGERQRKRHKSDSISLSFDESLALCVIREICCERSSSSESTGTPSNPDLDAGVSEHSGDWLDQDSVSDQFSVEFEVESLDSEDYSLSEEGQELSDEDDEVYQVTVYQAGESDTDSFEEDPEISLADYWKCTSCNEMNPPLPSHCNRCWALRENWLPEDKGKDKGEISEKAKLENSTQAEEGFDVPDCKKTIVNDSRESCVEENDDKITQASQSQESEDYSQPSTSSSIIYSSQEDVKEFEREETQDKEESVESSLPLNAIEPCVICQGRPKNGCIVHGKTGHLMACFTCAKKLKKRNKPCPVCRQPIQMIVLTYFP
Calb FLC: affects C. albicans growth with fluconazole; C. albicans CaCi-2 (fluconazole-resistant clinical isolate) + fluconazole, Alamar Blue growth, 48 h; growth inhibition, % (concentration not given with the values); 300,000 compounds, 0.57% hits; AID 1979;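 active = growth inhibition above about 58% in most replicates, limit read from the data, passing the limit was not always enough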;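 note: all wells also contain fluconazole at 8 µg/ml as a sub-toxic cotreatment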
CSC inhib: blocks cancer stem cells; cancer stem cell-like cells viability, luminescence; inhibition, % at 7.5 µM; 300,000 compounds, 1.1% hits; AID 2717; in the data active = inhibition above about 75%; tested in HMLE shEcad cells
SKKanGAS inh: inhibitors of SKKanGAS S. pyogenes growth in kanamycin (SK-promoter or general growth effect). AID 1662. inhibition, % at 7.5 µM. BacTiter-Glo, 6 h. 300,000 compounds, 1.3% hits;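 active = mean replicate score, as percent of positive control median, at least 50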;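 note: strain carries kanamycin resistance gene driven by streptokinase promoter and grows in 40 µg/ml kanamycin; loss of luminescence reflects streptokinase promoter inhibition or plain growth inhibition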
Mdm2-MdmX conf: human Mdm2/MdmX binding inhibition, confirmed; shares compounds with Mdm2-MdmX inh; luminescent assay; inhibition, % at 8 µM; 10,000 compounds, 55% hits; in the data active = inhibition above about 40%
FLuc counter: inhibits full-length luciferase, flagging false Mdm2/MdmX hits; 6,200 compounds, 77% hits; SaOS-2 full-length luciferase counterscreen, luminescence; inhibition, % at 8 µM; shares compounds with Mdm2-MdmX inh;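 active = mean inhibition at 8 µM reaching about 37%, which flags the compound as non-specific, limit read from the data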;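 note: p53-null SaOS-2 cells with luciferase driven by a doxycycline-inducible promoter; compound on cells about two nights before reading with doxycycline added after day one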
A number is an active result.

Screening COc1ccc(-c2[nH]n(-c3ccc([N+](=O)[O-])cc3)c(=O)c2C=NCc2ccc(F)cc2)cc1 returned Beta apoptosis inactive, T cruzi inh inactive, Mdm2-MdmX inh 80, Calb FLC inactive, CSC inhib inactive, SKKanGAS inh inactive and Mdm2-MdmX conf inactive.
CS(=O)(=O)NCCCNc1ccc(C(F)(F)F)cc1[N+](=O)[O-] was read as Beta apoptosis inactive, T cruzi inh inactive, Mdm2-MdmX inh inactive, Calb FLC inactive, CSC inhib inactive and SKKanGAS inh inactive.
For CCN1C(=O)c2cccc3c(S(=O)(=O)Nc4nc(C)cs4)ccc1c23 the results were Beta apoptosis inactive, T cruzi inh inactive, Mdm2-MdmX inh 72.6, Calb FLC inactive, CSC inhib inactive, SKKanGAS inh inactive and Mdm2-MdmX conf inactive.
CSc1nc(N)nc2c1ncn2CC(=O)NCc1ccc2[nH]ccc2c1 was read as Beta apoptosis inactive and Mdm2-MdmX inh inactive.
For CSc1c(CC(=O)Nc2ccccc2C(F)(F)F)n(Cc2ccccc2)c2ccccc12 the results were Beta apoptosis inactive, T cruzi inh inactive, Mdm2-MdmX inh 74.5, Calb FLC inactive, CSC inhib inactive, SKKanGAS inh inactive, Mdm2-MdmX conf inactive and FLuc counter 107.0.
CCc1cc2c(C)ccc(C)c2nc1SCC(=O)Nc1c[nH]c(=O)[nH]c1=O was read as Beta apoptosis inactive, T cruzi inh inactive, Mdm2-MdmX inh 56, Calb FLC inactive, CSC inhib inactive, SKKanGAS inh inactive and Mdm2-MdmX conf inactive.
Screening Cc1cc(NC(=O)CSc2nc3cc(Cl)ccc3o2)no1 returned Beta apoptosis inactive, T cruzi inh inactive, Mdm2-MdmX inh inactive, Calb FLC inactive and SKKanGAS inh inactive.
`COc1cc(NC(=O)COC(=O)c2[nH]c(C)c(C(C)=O)c2C)cc(OC)c1` gave Beta apoptosis inactive, Mdm2-MdmX inh 51, CSC inhib inactive and Mdm2-MdmX conf inactive.
Screening CC(=O)N1CCN(c2ccc(NC(=O)c3ccc(Br)o3)cc2Cl)CC1 returned Beta apoptosis inactive, T cruzi inh inactive, Mdm2-MdmX inh inactive, Calb FLC inactive, CSC inhib inactive and SKKanGAS inh inactive.
O=C1CC(N(CCc2ccccc2)C(=S)Nc2ccccc2)C(=O)N1c1ccc(Br)cc1 (configuration not stated) was read as Beta apoptosis inactive, T cruzi inh inactive, Mdm2-MdmX inh 68.0, Calb FLC inactive, CSC inhib inactive, SKKanGAS inh 68.8, Mdm2-MdmX conf inactive and FLuc counter 59.2.
`N#CCc1nn2c(-c3ccccc3)ccnc2c1C#N` gave Beta apoptosis inactive, T cruzi inh inactive, Mdm2-MdmX inh inactive, Calb FLC inactive, CSC inhib inactive and SKKanGAS inh inactive.
`CC(NS(=O)(=O)c1ccccc1)C1CC2CCC1C2` (configuration not stated) gave Beta apoptosis inactive, Mdm2-MdmX inh inactive, Calb FLC inactive, CSC inhib inactive and SKKanGAS inh inactive.
Screening Cc1ccc2[nH]c(CN3CCC(CO)(CC4CCCCO4)CC3)c(C)c2c1 (configuration not stated) returned Beta apoptosis inactive, T cruzi inh inactive, Mdm2-MdmX inh 53.0, Calb FLC inactive, CSC inhib inactive, SKKanGAS inh inactive and Mdm2-MdmX conf inactive.
C(=N\Nc1nncc2ccccc12)/c1ccccn1 was read as Beta apoptosis 98, T cruzi inh inactive, Mdm2-MdmX inh 79, Calb FLC inactive, CSC inhib inactive, SKKanGAS inh inactive, Mdm2-MdmX conf 79 and FLuc counter inactive.
`CCCn1c(NC(=O)c2ccc(C)cc2)nc2ccccc21` gave Beta apoptosis inactive, T cruzi inh inactive, Mdm2-MdmX inh inactive, Calb FLC inactive, CSC inhib inactive and SKKanGAS inh inactive.
`CCn1c(=O)c2ccccc2n2c(SCC(N)=O)nnc12` gave Beta apoptosis inactive, T cruzi inh inactive, Mdm2-MdmX inh inactive, Calb FLC inactive, CSC inhib inactive and SKKanGAS inh inactive.
Screening CCN1CCN(Cc2ccc(NC(=O)c3ccc(C)c(NC(=O)c4nccnc4N)c3)cc2C(F)(F)F)CC1 returned Beta apoptosis inactive, T cruzi inh inactive, Mdm2-MdmX inh 97, Calb FLC inactive, CSC inhib inactive, SKKanGAS inh inactive, Mdm2-MdmX conf 64 and FLuc counter 42.
Fc1ccccc1N1CCN(c2ncnc3[nH]ncc23)CC1 was read as Beta apoptosis inactive, T cruzi inh inactive, Mdm2-MdmX inh 63, Calb FLC inactive, CSC inhib inactive, SKKanGAS inh inactive and Mdm2-MdmX conf inactive.
For C=CCn1c(=O)c2ccccc2n2c(Sc3nnnn3-c3ccccc3)nnc12 the results were Beta apoptosis inactive, T cruzi inh inactive, Mdm2-MdmX inh 53, Calb FLC inactive, CSC inhib inactive, SKKanGAS inh inactive and Mdm2-MdmX conf inactive.
`COC(=O)c1nn(-c2ccc3c(c2)CCN3C(C)=O)cc1O` gave Beta apoptosis inactive, T cruzi inh inactive, Mdm2-MdmX inh 51, Calb FLC inactive, CSC inhib inactive, SKKanGAS inh inactive, Mdm2-MdmX conf 68 and FLuc counter inactive.
Cc1nnc(N2C(=O)c3cccc4c([N+](=O)[O-])ccc(c34)C2=O)s1 was read as Beta apoptosis inactive, T cruzi inh inactive, Mdm2-MdmX inh 60.8, Calb FLC inactive, CSC inhib inactive, SKKanGAS inh inactive and Mdm2-MdmX conf inactive.
Screening NC(=O)CSc1oc(-c2ccco2)nc1S(=O)(=O)c1ccc(Br)cc1 returned Beta apoptosis inactive, T cruzi inh inactive, Mdm2-MdmX inh inactive, Calb FLC inactive, CSC inhib inactive and SKKanGAS inh inactive.
CC(C)(C)OC(=O)CNC(=O)c1[nH]cnc1C(=O)Nc1ccc(CNC(=O)OC(C)(C)C)cc1 was read as Beta apoptosis inactive, T cruzi inh inactive, Mdm2-MdmX inh 63, Calb FLC inactive, CSC inhib inactive, SKKanGAS inh inactive, Mdm2-MdmX conf 54 and FLuc counter 74.
For COc1ccc(Cc2nnc(NC(=O)c3ccccc3F)s2)cc1 the results were Beta apoptosis inactive, T cruzi inh inactive, Mdm2-MdmX inh inactive, Calb FLC inactive, CSC inhib inactive and SKKanGAS inh inactive.
COCCN(CCOC)S(=O)(=O)c1ccc(C(=O)Nc2nnc(COC)o2)cc1 was read as Beta apoptosis inactive, T cruzi inh inactive, Mdm2-MdmX inh inactive, Calb FLC inactive, CSC inhib inactive and SKKanGAS inh inactive.
For Cc1nnc(NC(=O)c2ccc(S(=O)(=O)N3CCCCCC3)cc2)o1 the results were Beta apoptosis inactive, T cruzi inh inactive, Mdm2-MdmX inh inactive, Calb FLC inactive, CSC inhib inactive and SKKanGAS inh inactive.
For COc1ccc(C(C)=O)cc1COC(=O)c1ccc(C)c(S(=O)(=O)N2CCOCC2)c1 the results were Beta apoptosis inactive, Mdm2-MdmX inh inactive and CSC inhib inactive.
